Reference: ChEMBL document CHEMBL2150974 (J Med Chem, 2012)
Activity calls are given as the source filed them. The calls are words filed in the database; no cut-off is given here.

Tests used:
[1] = target: Insulin-like growth factor 1 receptor (Homo sapiens) (UniProt P08069); assay: Inhibition of IGF1R at 10 uM
[2] = target: T1, Serine/threonine-protein kinase PLK4 (Homo sapiens) (UniProt O00444); assay: Inhibition of SAK at 10 uM
T1 sequence (whole entry): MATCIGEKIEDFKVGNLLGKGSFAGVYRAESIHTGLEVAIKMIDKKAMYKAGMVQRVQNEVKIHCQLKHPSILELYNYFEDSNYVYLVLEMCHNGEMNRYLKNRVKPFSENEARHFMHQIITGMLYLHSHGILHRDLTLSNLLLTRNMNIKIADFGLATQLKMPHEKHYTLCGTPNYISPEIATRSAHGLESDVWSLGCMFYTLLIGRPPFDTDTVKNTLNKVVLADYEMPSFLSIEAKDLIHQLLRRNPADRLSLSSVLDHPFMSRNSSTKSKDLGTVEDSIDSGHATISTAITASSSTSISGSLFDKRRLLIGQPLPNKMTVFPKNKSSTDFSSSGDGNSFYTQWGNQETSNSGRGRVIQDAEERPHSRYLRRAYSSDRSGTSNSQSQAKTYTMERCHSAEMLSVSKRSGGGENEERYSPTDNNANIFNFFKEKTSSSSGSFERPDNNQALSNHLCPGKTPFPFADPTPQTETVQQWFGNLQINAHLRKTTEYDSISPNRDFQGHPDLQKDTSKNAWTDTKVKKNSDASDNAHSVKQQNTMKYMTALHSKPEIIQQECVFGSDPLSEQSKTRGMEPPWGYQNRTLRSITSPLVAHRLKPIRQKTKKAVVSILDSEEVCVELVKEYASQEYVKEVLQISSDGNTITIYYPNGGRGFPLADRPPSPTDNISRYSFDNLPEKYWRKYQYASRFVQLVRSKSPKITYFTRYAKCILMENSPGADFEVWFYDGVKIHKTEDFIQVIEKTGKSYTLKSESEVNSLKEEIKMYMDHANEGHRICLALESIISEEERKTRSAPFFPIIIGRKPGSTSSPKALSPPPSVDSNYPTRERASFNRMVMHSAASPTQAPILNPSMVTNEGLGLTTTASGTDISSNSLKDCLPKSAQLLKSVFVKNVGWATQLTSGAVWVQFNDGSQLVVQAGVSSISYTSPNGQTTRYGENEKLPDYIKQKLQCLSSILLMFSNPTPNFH

[3] = test system: Serine/threonine-protein kinase B-raf (Homo sapiens), P15056 [V600E]; assay: Inhibition of BRAF V600E mutant at 10 uM
[4] = target: Vascular endothelial growth factor receptor 2 (Homo sapiens) (UniProt P35968); assay: Inhibition of VEGFR2 at 10 uM
[5] = target: T2, Mitogen-activated protein kinase 14 (Homo sapiens, UniProt Q16539); assay: Inhibition of p38alpha at 10 uM by immunosorbent based kinase assay
[6] = target: T3, NUAK family SNF1-like kinase 1 (Homo sapiens) (UniProt O60285); assay: Inhibition of ARK5 at 10 uM
T3 sequence (whole entry): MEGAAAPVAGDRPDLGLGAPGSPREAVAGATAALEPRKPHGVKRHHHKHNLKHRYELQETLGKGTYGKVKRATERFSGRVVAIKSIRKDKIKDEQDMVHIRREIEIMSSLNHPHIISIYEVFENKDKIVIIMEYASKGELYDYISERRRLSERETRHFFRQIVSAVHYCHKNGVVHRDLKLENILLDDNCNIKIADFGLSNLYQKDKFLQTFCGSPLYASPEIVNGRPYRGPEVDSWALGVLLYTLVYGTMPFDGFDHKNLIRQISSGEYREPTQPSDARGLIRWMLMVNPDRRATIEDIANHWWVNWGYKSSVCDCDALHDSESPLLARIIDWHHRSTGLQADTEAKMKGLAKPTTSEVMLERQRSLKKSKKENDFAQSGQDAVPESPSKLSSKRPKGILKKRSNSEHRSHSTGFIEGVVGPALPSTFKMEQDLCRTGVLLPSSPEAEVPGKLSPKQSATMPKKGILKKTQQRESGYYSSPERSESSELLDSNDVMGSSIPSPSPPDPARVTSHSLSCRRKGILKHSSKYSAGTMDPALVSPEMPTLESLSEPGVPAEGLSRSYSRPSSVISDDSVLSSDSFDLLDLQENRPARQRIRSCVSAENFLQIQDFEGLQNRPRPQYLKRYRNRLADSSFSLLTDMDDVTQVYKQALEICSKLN

[7] = target: Aurora kinase B (Homo sapiens) (UniProt Q96GD4); assay: Inhibition of AuroraB at 10 uM
[8] = target: Focal adhesion kinase 1 (Homo sapiens) (UniProt Q05397); assay: Inhibition of FAK at 10 uM
Chain of Focal adhesion kinase 1 (Homo sapiens) (Q05397 2-1052 limits assumed): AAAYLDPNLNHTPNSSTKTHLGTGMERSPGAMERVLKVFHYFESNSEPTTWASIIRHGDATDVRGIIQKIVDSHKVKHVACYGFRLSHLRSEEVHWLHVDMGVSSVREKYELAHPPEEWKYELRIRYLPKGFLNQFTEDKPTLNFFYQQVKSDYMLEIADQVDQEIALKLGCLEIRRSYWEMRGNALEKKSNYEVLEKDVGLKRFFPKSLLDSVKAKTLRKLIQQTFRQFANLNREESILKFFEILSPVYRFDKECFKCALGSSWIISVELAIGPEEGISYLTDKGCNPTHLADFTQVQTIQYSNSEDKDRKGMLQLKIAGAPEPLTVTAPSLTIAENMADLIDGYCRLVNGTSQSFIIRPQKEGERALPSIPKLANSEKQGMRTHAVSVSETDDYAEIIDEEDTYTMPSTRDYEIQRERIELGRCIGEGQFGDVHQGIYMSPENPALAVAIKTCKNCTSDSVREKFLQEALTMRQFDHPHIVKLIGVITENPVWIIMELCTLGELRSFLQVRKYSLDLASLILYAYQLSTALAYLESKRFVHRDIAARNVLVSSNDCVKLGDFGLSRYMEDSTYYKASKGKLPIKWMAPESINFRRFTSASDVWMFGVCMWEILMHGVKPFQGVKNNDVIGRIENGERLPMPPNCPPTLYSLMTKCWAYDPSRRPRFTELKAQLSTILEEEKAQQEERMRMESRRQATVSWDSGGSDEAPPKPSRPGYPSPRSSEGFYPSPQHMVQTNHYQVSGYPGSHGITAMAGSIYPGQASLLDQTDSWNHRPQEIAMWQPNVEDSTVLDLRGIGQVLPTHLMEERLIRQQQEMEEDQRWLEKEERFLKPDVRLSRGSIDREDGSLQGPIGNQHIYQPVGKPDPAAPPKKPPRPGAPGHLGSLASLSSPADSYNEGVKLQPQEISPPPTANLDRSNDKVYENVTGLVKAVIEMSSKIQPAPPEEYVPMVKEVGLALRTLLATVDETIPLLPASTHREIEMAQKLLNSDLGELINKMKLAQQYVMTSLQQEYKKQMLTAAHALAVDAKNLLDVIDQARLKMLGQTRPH

[9] = target: Serine/threonine-protein kinase N1 (Homo sapiens) (UniProt Q16512); assay: Inhibition of PRK1 at 10 uM
Chain of Serine/threonine-protein kinase N1 (Homo sapiens) (Q16512 2-942 limits assumed): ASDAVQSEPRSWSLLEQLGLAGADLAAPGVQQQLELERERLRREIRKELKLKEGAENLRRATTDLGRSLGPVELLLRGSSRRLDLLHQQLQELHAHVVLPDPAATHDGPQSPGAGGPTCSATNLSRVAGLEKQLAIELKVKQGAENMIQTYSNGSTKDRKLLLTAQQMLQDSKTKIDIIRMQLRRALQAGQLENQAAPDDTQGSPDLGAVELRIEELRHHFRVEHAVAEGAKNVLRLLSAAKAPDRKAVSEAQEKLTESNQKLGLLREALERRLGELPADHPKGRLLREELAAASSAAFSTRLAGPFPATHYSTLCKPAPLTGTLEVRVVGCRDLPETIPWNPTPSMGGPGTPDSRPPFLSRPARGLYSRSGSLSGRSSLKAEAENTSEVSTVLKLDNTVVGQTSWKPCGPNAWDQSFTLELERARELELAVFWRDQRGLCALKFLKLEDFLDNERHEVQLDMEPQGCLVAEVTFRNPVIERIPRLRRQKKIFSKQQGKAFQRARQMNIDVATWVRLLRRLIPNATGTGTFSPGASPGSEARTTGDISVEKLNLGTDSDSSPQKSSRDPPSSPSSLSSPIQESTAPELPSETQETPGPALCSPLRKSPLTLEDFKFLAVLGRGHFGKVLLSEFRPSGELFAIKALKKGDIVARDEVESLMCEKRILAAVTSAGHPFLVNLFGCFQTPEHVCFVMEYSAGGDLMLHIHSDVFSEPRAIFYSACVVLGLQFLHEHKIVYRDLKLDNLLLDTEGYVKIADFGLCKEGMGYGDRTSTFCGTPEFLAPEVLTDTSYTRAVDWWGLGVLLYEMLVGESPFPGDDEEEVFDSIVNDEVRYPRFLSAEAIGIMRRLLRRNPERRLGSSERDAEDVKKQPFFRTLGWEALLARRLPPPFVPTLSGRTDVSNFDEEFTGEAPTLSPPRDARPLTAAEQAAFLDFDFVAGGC

[10] = target: Insulin receptor (Homo sapiens) (UniProt P06213); assay: Inhibition of INSR at 10 uM
[11] = target: Hepatocyte growth factor receptor (Homo sapiens) (UniProt P08581); assay: Inhibition of MET at 10 uM
[12] = target: Proto-oncogene tyrosine-protein kinase Src (Homo sapiens) (UniProt P12931); assay: Inhibition of SRC at 10 uM
[13] = target: RAC-alpha serine/threonine-protein kinase (Homo sapiens) (UniProt P31749); assay: Inhibition of AKT1 at 10 uM
Chain of RAC-alpha serine/threonine-protein kinase (Homo sapiens) (P31749 whole entry): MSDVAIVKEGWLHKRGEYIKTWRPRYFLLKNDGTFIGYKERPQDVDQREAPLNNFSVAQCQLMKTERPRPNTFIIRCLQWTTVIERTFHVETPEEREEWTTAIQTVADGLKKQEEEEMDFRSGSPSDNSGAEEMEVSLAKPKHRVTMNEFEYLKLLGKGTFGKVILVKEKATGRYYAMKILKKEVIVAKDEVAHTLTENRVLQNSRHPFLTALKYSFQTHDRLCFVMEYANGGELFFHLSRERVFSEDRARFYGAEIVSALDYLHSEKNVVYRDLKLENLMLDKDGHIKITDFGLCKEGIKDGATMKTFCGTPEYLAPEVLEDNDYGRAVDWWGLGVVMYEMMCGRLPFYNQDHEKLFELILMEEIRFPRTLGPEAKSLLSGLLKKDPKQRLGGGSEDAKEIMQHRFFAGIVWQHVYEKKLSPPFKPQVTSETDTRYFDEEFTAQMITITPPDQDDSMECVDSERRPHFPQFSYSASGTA

[14] = target: Tyrosine-protein kinase receptor UFO (Homo sapiens) (UniProt P30530); assay: Inhibition of AXL at 10 uM
[15] = target: Casein kinase II subunit alpha (Homo sapiens) (UniProt P68400); assay: Inhibition of CK2alpha1 at 10 uM
Chain of Casein kinase II subunit alpha (Homo sapiens) (P68400 whole entry, looked up): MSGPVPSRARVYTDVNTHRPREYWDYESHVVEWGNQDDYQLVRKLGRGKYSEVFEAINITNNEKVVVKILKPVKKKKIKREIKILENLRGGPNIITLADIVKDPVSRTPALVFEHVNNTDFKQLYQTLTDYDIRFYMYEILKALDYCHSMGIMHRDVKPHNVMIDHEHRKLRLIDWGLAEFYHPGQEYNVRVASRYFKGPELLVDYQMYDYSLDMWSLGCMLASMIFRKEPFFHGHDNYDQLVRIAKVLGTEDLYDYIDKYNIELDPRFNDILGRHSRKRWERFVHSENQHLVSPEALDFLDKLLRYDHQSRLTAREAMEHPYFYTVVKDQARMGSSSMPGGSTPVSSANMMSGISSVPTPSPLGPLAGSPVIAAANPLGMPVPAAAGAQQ

[16] = target: BDNF/NT-3 growth factors receptor (Homo sapiens) (UniProt Q16620); assay: Inhibition of TRKB at 10 uM
[17] = target: Serine/threonine-protein kinase PLK1 (Homo sapiens) (UniProt P53350); assay: Inhibition of PLK1 at 10 uM
Chain of Serine/threonine-protein kinase PLK1 (Homo sapiens) (P53350 whole entry): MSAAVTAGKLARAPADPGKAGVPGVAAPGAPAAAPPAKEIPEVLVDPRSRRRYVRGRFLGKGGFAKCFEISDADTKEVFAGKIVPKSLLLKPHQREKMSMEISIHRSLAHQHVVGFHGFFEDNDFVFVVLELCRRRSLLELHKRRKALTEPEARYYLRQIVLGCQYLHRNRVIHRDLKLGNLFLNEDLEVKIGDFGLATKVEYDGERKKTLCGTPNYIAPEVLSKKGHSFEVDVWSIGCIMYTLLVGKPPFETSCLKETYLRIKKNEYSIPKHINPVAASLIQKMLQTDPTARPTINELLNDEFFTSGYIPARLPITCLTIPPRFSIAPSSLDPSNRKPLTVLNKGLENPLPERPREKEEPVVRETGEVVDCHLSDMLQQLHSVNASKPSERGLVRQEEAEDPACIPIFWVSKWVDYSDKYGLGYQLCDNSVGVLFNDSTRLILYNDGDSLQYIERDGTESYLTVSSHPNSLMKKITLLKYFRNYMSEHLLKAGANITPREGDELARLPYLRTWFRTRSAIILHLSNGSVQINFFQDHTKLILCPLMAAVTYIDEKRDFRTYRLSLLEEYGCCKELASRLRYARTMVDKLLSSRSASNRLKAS

[18] = target: T2, Mitogen-activated protein kinase 14; assay: Inhibition of p38alpha by immunosorbent based kinase assay
[19] = target: T2, Mitogen-activated protein kinase 14; assay: Inhibition of p38alpha-dependent TNFalpha production in human whole blood at 100 uM
Procedure, shortened: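 Freshly drawn human whole blood, used diluted so that serum albumin and other plasma proteins are present; inhibition of TNF-α release from the blood's immune cells measured.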

[20] = target: T2, Mitogen-activated protein kinase 14; assay: Inhibition of p38alpha-dependent TNFalpha production in human whole blood

Chain of Insulin-like growth factor 1 receptor (Homo sapiens) (P08069 31-736 limits assumed): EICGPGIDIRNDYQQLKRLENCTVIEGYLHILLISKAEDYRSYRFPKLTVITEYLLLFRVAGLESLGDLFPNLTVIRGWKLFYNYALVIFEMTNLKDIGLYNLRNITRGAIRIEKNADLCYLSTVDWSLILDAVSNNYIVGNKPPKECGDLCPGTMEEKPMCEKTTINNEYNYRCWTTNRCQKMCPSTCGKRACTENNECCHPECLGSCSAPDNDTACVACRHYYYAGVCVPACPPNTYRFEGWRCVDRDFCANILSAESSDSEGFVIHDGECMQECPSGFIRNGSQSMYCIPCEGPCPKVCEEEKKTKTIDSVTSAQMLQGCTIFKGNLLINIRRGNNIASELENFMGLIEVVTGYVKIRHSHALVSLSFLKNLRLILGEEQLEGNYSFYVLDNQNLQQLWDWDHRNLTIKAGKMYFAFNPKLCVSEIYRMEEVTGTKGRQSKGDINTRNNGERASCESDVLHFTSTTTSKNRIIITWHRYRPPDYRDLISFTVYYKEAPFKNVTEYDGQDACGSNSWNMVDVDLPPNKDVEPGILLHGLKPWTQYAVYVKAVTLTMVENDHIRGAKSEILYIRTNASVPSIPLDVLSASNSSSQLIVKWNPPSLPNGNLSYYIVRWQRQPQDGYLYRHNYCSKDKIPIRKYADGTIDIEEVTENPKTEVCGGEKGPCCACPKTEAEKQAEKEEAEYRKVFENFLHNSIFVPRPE
Chain of Insulin-like growth factor 1 receptor (Homo sapiens) (P08069 741-1367 limits assumed): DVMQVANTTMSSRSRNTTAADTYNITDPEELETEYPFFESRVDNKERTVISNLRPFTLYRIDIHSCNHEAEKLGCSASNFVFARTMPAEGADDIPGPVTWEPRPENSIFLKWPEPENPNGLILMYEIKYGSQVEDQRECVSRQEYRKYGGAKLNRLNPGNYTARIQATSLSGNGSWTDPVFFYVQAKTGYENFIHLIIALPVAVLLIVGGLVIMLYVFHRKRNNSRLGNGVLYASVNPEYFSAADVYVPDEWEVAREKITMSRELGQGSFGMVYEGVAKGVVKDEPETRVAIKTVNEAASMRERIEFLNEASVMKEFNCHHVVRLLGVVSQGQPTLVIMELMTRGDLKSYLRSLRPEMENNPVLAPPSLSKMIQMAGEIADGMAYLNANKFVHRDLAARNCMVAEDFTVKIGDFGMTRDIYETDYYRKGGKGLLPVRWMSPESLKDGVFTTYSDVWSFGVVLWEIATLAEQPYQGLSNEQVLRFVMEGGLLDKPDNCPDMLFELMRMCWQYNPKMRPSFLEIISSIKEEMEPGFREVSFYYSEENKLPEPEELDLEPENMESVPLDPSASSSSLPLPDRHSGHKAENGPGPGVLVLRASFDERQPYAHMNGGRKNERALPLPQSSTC

Row | inhibition [1] | inhibition [2] | inhibition [3] | inhibition [4] | inhibition [5] [%] | inhibition [6] | inhibition [7] | inhibition [8] | inhibition [9] | inhibition [10] | inhibition [11] | inhibition [12] | inhibition [13] | inhibition [14] | inhibition [15] | inhibition [16] | inhibition [17] | IC50 [18] [µM] | inhibition [19] [%] | IC50 [20] [µM] | SMILES
1 | inactive | inactive | inactive | inactive | 21 | inactive | inactive | inactive | inactive | inactive | inactive | inactive | inactive | inactive | inactive | inactive | inactive | – | – | – | COc1ccc2ccc3cc(Nc4ccc(F)cc4F)ccc3c(=O)c2c1
2 | inactive | inactive | inactive | inactive | – | inactive | inactive | inactive | inactive | inactive | inactive | inactive | inactive | inactive | inactive | inactive | inactive | 0.44 | 40 | – | CC1(C)OC[C@H](COc2cccc3c2CCc2cc(Nc4ccc(F)cc4F)ccc2C3=O)O1
3 | inactive | inactive | inactive | inactive | 32 | inactive | inactive | inactive | inactive | inactive | inactive | inactive | inactive | inactive | inactive | inactive | inactive | – | – | – | COc1ccc2c(c1)C(=O)c1ccc(-c3ccccc3)cc1CC2
4 | inactive | inactive | inactive | inactive | – | inactive | inactive | inactive | inactive | inactive | inactive | inactive | inactive | inactive | inactive | inactive | inactive | 0.08 | – | 52.1 | COc1cccc2c1CCc1cc(Nc3ccccc3N)ccc1C2=O
